Results reported in ChEMBL document CHEMBL1145178, “Exploring the role of different drug transport routes in permeability screening” (J Med Chem, 2005).
Where a SMILES comes first, the peptide text is derived from it.

Experiments:
[1] = Permeability Coefficient in Caco-2 cell culture model; type: ADME, cell-based; conditions: human
[2] = Fraction absorbed in human intestine after oral administration compound was measured; type: ADME, tissue-based
[3] = Permeability Coefficient in 2/4/A1 cell model; type: ADME, cell-based, Homo sapiens
[4] = Permeability Coefficient in hexadecane membranes model; type: ADME, cell membranes; conditions: not told
In short: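 Hexadecane (5% v/v in hexane) was loaded onto 0.4 µm polycarbonate filters, and the hexane was evaporated for ≥1 h at RT. Drug in HBSS/25 mM HEPES pH 7.4 was placed donor side, with pH 7.4 buffer receiver side, at 37°C and 500 rpm stirring. Receiver sampled over 10–120 min.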

SMILES | Papp [1] [×10⁻⁶ cm/s] | Fa [2] [%] | Papp [3] [×10⁻⁶ cm/s] | Papp [4] [×10⁻⁶ cm/s] | Papp (Homo sapiens) [cm/s · 10E6]
CN(Cc1cnc2nc(N)nc(N)c2n1)c1ccc(C(=O)NC(CCC(=O)O)C(=O)O)cc1 (single isomer, unassigned) [METHOTREXATE] | 0.03 | 59 | 5.2 | 0.02 | –
Nc1nc2c(ncn2COCCO)c(=O)[nH]1 [ACYCLOVIR] | 0.38 | 19 | 8.2 | – | 0.034
C=CCc1ccccc1OCC(O)CNC(C)C (configuration not stated) [ALPRENOLOL] | – | – | 290 | 160 | –
Cc1cc(=O)n(-c2ccccc2)n1C [ANTIPYRINE] | – | – | 250 | 11 | –
CN/C(=N/CCSCc1nc[nH]c1C)NC#N [CIMETIDINE] | 0.67 | 80 | 39 | 0.085 | –
O=P(O)(O)C(Cl)(Cl)P(=O)(O)O [CLODRONIC ACID] | 0.059 | 3 | 4.5 | 12 | –
CN1CC(=O)NC1=N [CREATININE] | 1.2 | 70 | 21 | 0.12 | –
O=c1[nH]cnc2c1ncn2[C@H]1CC[C@@H](CO)O1 [DIDANOSINE] | 0.25 | 42 | 14 | 0.099 | –
C[C@H]1O[C@@H](O[C@H]2[C@@H](O)C[C@H](O[C@H]3[C@@H](O)C[C@H](O[C@H]4CC[C@@]5(C)[C@H](CC[C@@H]6[C@@H]5C[C@@H](O)[C@]5(C)[C@@H](C7=CC(=O)OC7)CC[C@]65O)C4)O[C@@H]3C)O[C@@H]2C)C[C@H](O)[C@@H]1O [DIGOXIN] | 1.3 | 81 | 6.7 | 0.12 | –
O=C(O)P(=O)(O)O [FOSCARNET] | 0.043 | 17 | 9.5 | 0.36 | –
Nc1nc(O)c2ncn(COC(CO)CO)c2n1 [GANCICLOVIR] | – | 5 | – | – | –
CN(CC(=O)O)C(=O)CN [GLYCYLSARCOSINE] (HELM PEPTIDE1{G.[Sar]}$$$$V2.0) | 0.5 | 100 | 11 | 0.25 | –
OC[C@H]1O[C@@H](O[C@@H]2[C@@H](CO)O[C@](O)(CO)[C@H]2O)[C@H](O)[C@@H](O)[C@H]1O [LACTULOSE] | – | 1 | 8.9 | 0.081 | –
Nc1nc(=O)c2ncn([C@@H]3C[C@H](CO)[C@H]3CO)c2[nH]1 [LOBUCAVIR] | 0.88 | 50 | 14 | 0.057 | –
OC[C@@H](O)[C@@H](O)[C@H](O)[C@H](O)CO [MANNITOL] | – | – | 11 | 0.17 | –
CN(C)C(=N)N=C(N)N [METFORMIN] | 0.66 | – | 20 | 0.51 | –
Cc1ccccc1N1C(=O)c2cc(S(N)(=O)=O)c(Cl)cc2NC1C (configuration not stated) [METOLAZONE] | 4.3 | 64 | 14 | 1.1 | –
COCCc1ccc(OCC(O)CNC(C)C)cc1 (configuration not stated) [METOPROLOL] | – | – | 190 | 8.6 | –
O=C1c2c(O)ccc(O)c2C(=O)c2c(NCCNCCO)ccc(NCCNCCO)c21 [MITOXANTRONE] | 2.3 | – | 7.3 | 0.74 | –
CC(C)(C)NCC(O)COc1cccc2c1C[C@H](O)[C@H](O)C2 (some centres not stated) [NADOLOL] | 0.28 | 30 | 14 | 0.032 | –
O=C(O)c1cc(/N=N/c2ccc(O)c(C(=O)O)c2)ccc1O [OLSALAZINE] | 0.05 | 3 | 4.5 | 12 | –
CC(C)NCC(O)COc1cccc2[nH]ccc12 (configuration not stated) [PINDOLOL] | – | – | 67 | 0.73 | –
CC(C)NCC(O)COc1cccc2ccccc12 (configuration not stated) [PROPRANOLOL] | 204 | 100 | 240 | 58 | –
OC[C@H]1O[C@H](OC[C@H]2O[C@H](O[C@]3(CO)O[C@H](CO)[C@@H](O)[C@@H]3O)[C@H](O)[C@@H](O)[C@@H]2O)[C@H](O)[C@@H](O)[C@H]1O [RAFFINOSE] | – | 0 | 5.9 | 0.051 | –
O=C(O)c1cc(/N=N/c2ccc(S(=O)(=O)Nc3ccccn3)cc2)ccc1O [SULFASALAZINE] | – | 12 | 9.6 | – | 0.028
CCN1CCCC1CNC(=O)c1cc(S(N)(=O)=O)ccc1OC (configuration not stated) [SULPIRIDE] | – | 30 | 11 | – | –
CC(C)(C)NCC(O)c1cc(O)cc(O)c1 (configuration not stated) [TERBUTALINE] | 0.23 | 73 | 41 | 0.96 | –
CC(C)[C@H](N)C(=O)OCCOCn1cnc2c(=O)[nH]c(N)nc21 [VALACYCLOVIR] | 2.3 | 36 | 35 | 0.39 | –
